# Data reported in ChEMBL document CHEMBL3286203, “Reactive oxygen species (ROS) inducible DNA cross-linking agents and their effect on cancer cells and normal lymphocytes” (J Med Chem, 2014).
# Activity calls are given as the source filed them. The rule behind the calls is not given here.
# Legend:
# K562 = experiment: Cytotoxicity against human K562 cells assessed as growth inhibition at 10 uM after 48 hrs by SRB assay; type: functional, cell-based
# Procedure, shortened: (§1)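 NCI DTP 60-cell-line screen run at the NCI. Cells were grown in RPMI 1640 with 5% FBS and 2 mM L-glutamine. They were seeded at 5000–40 000 cells/well depending on doubling time and grown in two plates per line. Each was exposed to a single 10 μM dose for 48 h at 37 °C, 5% CO2, 95% air, 100% humidity. Read-out was percent growth.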
# [1] = Cytotoxicity against human OVCAR4 cells after 48 hrs by SRB assay; type: functional; settings: OVCAR-4, 48 h
# Procedure, shortened: (§2)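 GI50 from the NCI Developmental Therapeutics Program in vitro human tumor cell screen. Cell lines were maintained in RPMI 1640 with 5% fetal bovine serum and 2 mM L-glutamine. They were seeded at 5000–40 000 cells/well, depending on each line's doubling time, then exposed to drug for 48 h at 37 °C, 5% CO2.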
# SF-268 = experiment: Cytotoxicity against human SF268 cells assessed as growth inhibition at 10 uM after 48 hrs by SRB assay; type: functional, cell-based
# Procedure, shortened: (§3)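 Single-dose screen run by the NCI Developmental Therapeutics Program (NCI-60). Cells were grown in RPMI 1640 with 5% fetal bovine serum and 2 mM L-glutamine. They were plated at 5000–40 000 cells/well, depending on doubling time. Each line was run in two plates and exposed to 10 μM drug for 48 h at 37 °C, 5% CO2, 100% humidity. Read-out was growth percent.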
# RXF 393 = experiment: Cytotoxicity against human RXF393 cells assessed as growth inhibition at 10 uM after 48 hrs by SRB assay; type: functional, cell-based; procedure, shortened: as §3
# MDA-MB-435 = experiment: Cytotoxicity against human MDA-MB-435 cells assessed as growth inhibition at 10 uM after 48 hrs by SRB assay; type: functional, cell-based; procedure, shortened: as §3
# UACC-62 = experiment: Cytotoxicity against human UACC62 cells assessed as growth inhibition at 10 uM after 48 hrs by SRB assay; type: functional, cell-based
# Procedure, shortened: (§4)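 NCI-60 DTP human tumour line screen. Cells grown in RPMI 1640 with 5% fetal bovine serum and 2 mM L-glutamine, plated at 5000–40 000 cells/well according to doubling time. Single dose of 10 μM for 48 h at 37 °C, 5% CO2, 95% air, 100% humidity, two plates per line. Read-out is growth percent.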
# A498 = experiment: Cytotoxicity against human A498 cells after 48 hrs by SRB assay; type: functional; settings: A498, 48 h
# Procedure, shortened: (§5)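 GI50 was determined in the NCI Developmental Therapeutics Program in vitro 60-line cancer screen. Tumour lines were maintained in RPMI 1640 containing 5% FBS and 2 mM L-glutamine. Cells were inoculated at 5000–40 000 cells/well according to each line's doubling time before drug exposure.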
# [2] = Cytotoxicity against human UACC257 cells after 48 hrs by SRB assay; type: functional; settings: UACC-257, 48 h
# Procedure, shortened: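 GI50 from the NCI-60 DTP human tumour line screen. Lines grown in RPMI 1640 with 5% fetal bovine serum and 2 mM L-glutamine, plated at 5000–40 000 cells/well according to doubling time. Incubated 48 h at 37 °C, 5% CO2.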
# MOLT-4 [3] = experiment: Cytotoxicity against human MOLT4 cells assessed as growth inhibition at 10 uM after 48 hrs by SRB assay; type: functional, cell-based; procedure, shortened: as §3
# MOLT-4 [4] = experiment: Cytotoxicity against human MOLT4 cells after 48 hrs by SRB assay; type: functional; settings: MOLT-4, 48 h; procedure, shortened: as §2
# DU-145 = experiment: Cytotoxicity against human DU145 cells assessed as growth inhibition at 10 uM after 48 hrs by SRB assay; type: functional, cell-based; procedure, shortened: as §1
# TK-10 = experiment: Cytotoxicity against human TK10 cells assessed as growth inhibition at 10 uM after 48 hrs by SRB assay; type: functional, cell-based; procedure, shortened: as §4
# NCI-H460 = experiment: Cytotoxicity against human NCI-H460 cells assessed as growth inhibition at 10 uM after 48 hrs by SRB assay; type: functional, cell-based; procedure, shortened: as §3
# KM12 = experiment: Cytotoxicity against human KM12 cells assessed as growth inhibition at 10 uM after 48 hrs by SRB assay; type: functional, cell-based; procedure, shortened: as §1
# HOP-92 = experiment: Cytotoxicity against human HOP92 cells assessed as growth inhibition at 10 uM after 48 hrs by SRB assay; type: functional, cell-based; procedure, shortened: as §1
# OVCAR-4 = experiment: Cytotoxicity against human OVCAR4 cells assessed as growth inhibition at 10 uM after 48 hrs by SRB assay; type: functional, cell-based; procedure, shortened: as §3
# SK-MEL-2 [5] = experiment: Cytotoxicity against human SK-MEL-2 cells assessed as growth inhibition at 10 uM after 48 hrs by SRB assay; type: functional, cell-based; procedure, shortened: as §3
# SK-MEL-2 [6] = experiment: Cytotoxicity against human SK-MEL-2 cells after 48 hrs by SRB assay; type: functional; settings: SK-MEL-2, 48 h; procedure, shortened: as §2
# RPMI-8226 = experiment: Cytotoxicity against human RPMI8226 cells after 48 hrs by SRB assay; type: functional; settings: RPMI-8226, 48 h; procedure, shortened: as §2
# U-251 = experiment: Cytotoxicity against human U251 cells assessed as growth inhibition at 10 uM after 48 hrs by SRB assay; type: functional, cell-based; procedure, shortened: as §4
# COLO 205 [7] = experiment: Cytotoxicity against human COLO205 cells after 48 hrs by SRB assay; type: functional; settings: COLO 205, 48 h; procedure, shortened: as §5
# EKVX = experiment: Cytotoxicity against human EKVX cells assessed as growth inhibition at 10 uM after 48 hrs by SRB assay; type: functional, cell-based; procedure, shortened: as §1
# OVCAR-5 = experiment: Cytotoxicity against human OVCAR5 cells assessed as growth inhibition at 10 uM after 48 hrs by SRB assay; type: functional, cell-based; procedure, shortened: as §3
# UO-31 = experiment: Cytotoxicity against human UO31 cells assessed as growth inhibition at 10 uM after 48 hrs by SRB assay; type: functional, cell-based; procedure, shortened: as §4
# Malme-3M = experiment: Cytotoxicity against human MALME-3M cells assessed as growth inhibition at 10 uM after 48 hrs by SRB assay; type: functional, cell-based; procedure, shortened: as §1
# NCI-H322M = experiment: Cytotoxicity against human NCI-H322M cells assessed as growth inhibition at 10 uM after 48 hrs by SRB assay; type: functional, cell-based; procedure, shortened: as §3
# [8] = Cytotoxicity against human NCI-ADR-RES cells after 48 hrs by SRB assay; type: functional; procedure, shortened: as §2
# COLO 205 [9] = experiment: Cytotoxicity against human COLO205 cells assessed as growth inhibition at 10 uM after 48 hrs by SRB assay; type: functional, cell-based; procedure, shortened: as §1
# IGROV-1 = experiment: Cytotoxicity against human IGROV1 cells assessed as growth inhibition at 10 uM after 48 hrs by SRB assay; type: functional, cell-based; procedure, shortened: as §1
# A549 = experiment: Cytotoxicity against human A549 cells assessed as growth inhibition at 10 uM after 48 hrs by SRB assay; type: functional, cell-based; procedure, shortened: as §1
# CCRF-CEM = experiment: Cytotoxicity against human CCRF-CEM cells after 48 hrs by SRB assay; type: functional; procedure, shortened: as §5
# PC-3 = experiment: Cytotoxicity against human PC3 cells assessed as growth inhibition at 10 uM after 48 hrs by SRB assay; type: functional, cell-based; procedure, shortened: as §3
# LOX IMVI = experiment: Cytotoxicity against human LOXIMVI cells after 48 hrs by SRB assay; type: functional; procedure, shortened: as §5
# OVCAR-8 = experiment: Cytotoxicity against human OVCAR8 cells assessed as growth inhibition at 10 uM after 48 hrs by SRB assay; type: functional, cell-based; procedure, shortened: as §3
# HCC 2998 = experiment: Cytotoxicity against human HCC2998 cells assessed as growth inhibition at 10 uM after 48 hrs by SRB assay; type: functional, cell-based; procedure, shortened: as §1
# UACC-257 = experiment: Cytotoxicity against human UACC257 cells assessed as growth inhibition at 10 uM after 48 hrs by SRB assay; type: functional, cell-based; procedure, shortened: as §4
compound,measurement,setting,value
CC1(C)OB(c2ccc(N(CCCl)CCCl)cc2)OC1(C)C,growth inhibition (GI),K562,Active
same,GI50,[1],17.4 µM
same,growth inhibition (GI),SF-268,Active
same,growth inhibition (GI),RXF 393,Active
same,growth inhibition (GI),MDA-MB-435,Active
same,growth inhibition (GI),UACC-62,Active
same,GI50,A498,2.81 µM
same,GI50,[2],11.6 µM
same,growth inhibition (GI),MOLT-4 [3],Active
same,GI50,MOLT-4 [4],3.48 µM
same,growth inhibition (GI),DU-145,Active
same,growth inhibition (GI),TK-10,Active
same,growth inhibition (GI),NCI-H460,Active
same,growth inhibition (GI),KM12,Active
same,growth inhibition (GI),HOP-92,Active
same,growth inhibition (GI),OVCAR-4,Active
same,growth inhibition (GI),SK-MEL-2 [5],Active
same,GI50,SK-MEL-2 [6],22.1 µM
same,GI50,RPMI-8226,10.9 µM
same,growth inhibition (GI),U-251,Active
same,GI50,COLO 205 [7],11.6 µM
same,growth inhibition (GI),EKVX,Active
same,growth inhibition (GI),OVCAR-5,Active
same,growth inhibition (GI),UO-31,Active
same,growth inhibition (GI),Malme-3M,Active
same,growth inhibition (GI),NCI-H322M,Active
same,GI50,[8],5.33 µM
same,growth inhibition (GI),COLO 205 [9],Active
same,growth inhibition (GI),IGROV-1,Active
same,growth inhibition (GI),A549,Active
same,GI50,CCRF-CEM,3.34 µM
same,growth inhibition (GI),PC-3,Active
same,GI50,LOX IMVI,5.17 µM
same,growth inhibition (GI),OVCAR-8,Active
same,growth inhibition (GI),HCC 2998,Active
same,growth inhibition (GI),UACC-257,Active
